Legend:
Settings in all cases: stereoisomer not certain
OR1A1 (Homo sapiens) = biological target: T1, OR1A1 (Homo sapiens) (UniProt Q9P1Q5)
T1 sequence (whole entry): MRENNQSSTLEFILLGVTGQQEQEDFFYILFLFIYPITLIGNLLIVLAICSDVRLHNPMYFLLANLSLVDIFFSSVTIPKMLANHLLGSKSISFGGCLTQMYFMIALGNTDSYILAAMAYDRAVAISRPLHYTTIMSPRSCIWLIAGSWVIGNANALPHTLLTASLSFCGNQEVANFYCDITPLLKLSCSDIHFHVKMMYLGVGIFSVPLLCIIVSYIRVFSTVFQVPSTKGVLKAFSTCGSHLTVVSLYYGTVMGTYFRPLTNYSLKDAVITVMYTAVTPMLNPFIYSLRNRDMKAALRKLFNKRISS
Outline: (§1)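 Each receptor–molecule pair is labelled responsive or non-responsive (inactive) according to whether the original authors judged the measured signal statistically different from baseline. The data were taken from the main text and supplementary material of published papers and checked for typos and inconsistencies. Assay methods differed by source, with transient luciferase assays in mammalian cell lines being common.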

OR13C2 (Homo sapiens) = biological target: T2, OR13C2 (Homo sapiens) (UniProt Q8NGS9)
T2 sequence (whole entry): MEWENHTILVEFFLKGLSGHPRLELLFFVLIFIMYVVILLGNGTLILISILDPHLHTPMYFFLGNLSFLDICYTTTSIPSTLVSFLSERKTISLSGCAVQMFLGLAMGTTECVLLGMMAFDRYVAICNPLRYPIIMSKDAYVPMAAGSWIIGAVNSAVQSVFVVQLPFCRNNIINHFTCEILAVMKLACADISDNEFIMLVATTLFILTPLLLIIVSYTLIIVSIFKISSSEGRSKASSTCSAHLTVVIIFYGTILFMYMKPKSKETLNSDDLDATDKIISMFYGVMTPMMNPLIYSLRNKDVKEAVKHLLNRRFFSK
Outline: as §1

OR13C3 (Homo sapiens) = biological target: T3, OR13C3 (Homo sapiens) (UniProt Q8NGS6)
T3 sequence (whole entry): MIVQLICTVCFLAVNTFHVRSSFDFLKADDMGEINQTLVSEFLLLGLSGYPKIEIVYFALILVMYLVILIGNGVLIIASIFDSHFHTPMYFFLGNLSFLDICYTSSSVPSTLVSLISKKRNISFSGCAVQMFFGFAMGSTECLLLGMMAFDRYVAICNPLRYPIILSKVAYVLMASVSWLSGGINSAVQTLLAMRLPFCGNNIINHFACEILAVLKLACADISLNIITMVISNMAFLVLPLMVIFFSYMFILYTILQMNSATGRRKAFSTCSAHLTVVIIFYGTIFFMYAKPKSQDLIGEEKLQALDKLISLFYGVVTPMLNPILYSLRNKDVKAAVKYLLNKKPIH
Outline: as §1

OR13C4 (Homo sapiens) = biological target: T4, OR13C4 (Homo sapiens) (UniProt Q8NGS5)
T4 sequence (whole entry): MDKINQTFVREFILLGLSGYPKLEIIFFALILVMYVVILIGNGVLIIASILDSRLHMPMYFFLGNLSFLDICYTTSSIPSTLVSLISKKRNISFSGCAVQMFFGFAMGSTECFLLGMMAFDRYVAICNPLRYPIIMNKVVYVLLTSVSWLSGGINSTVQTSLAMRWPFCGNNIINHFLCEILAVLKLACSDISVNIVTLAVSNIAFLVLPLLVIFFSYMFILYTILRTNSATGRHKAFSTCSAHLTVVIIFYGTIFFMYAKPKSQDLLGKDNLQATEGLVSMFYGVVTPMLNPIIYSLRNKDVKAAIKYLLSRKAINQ
Outline: as §1

OR13C5 (Homo sapiens) = biological target: T5, OR13C5 (Homo sapiens) (UniProt Q8NGS8)
T5 sequence (whole entry): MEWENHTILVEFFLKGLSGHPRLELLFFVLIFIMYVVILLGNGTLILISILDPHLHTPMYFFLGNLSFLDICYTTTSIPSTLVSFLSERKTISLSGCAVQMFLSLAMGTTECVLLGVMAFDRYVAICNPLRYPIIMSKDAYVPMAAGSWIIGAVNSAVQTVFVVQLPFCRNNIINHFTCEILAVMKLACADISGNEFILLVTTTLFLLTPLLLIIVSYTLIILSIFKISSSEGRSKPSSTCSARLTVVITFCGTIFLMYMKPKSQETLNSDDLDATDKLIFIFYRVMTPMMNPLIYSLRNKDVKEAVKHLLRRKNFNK
Outline: as §1

OR13C8 (Homo sapiens) = biological target: T6, OR13C8 (Homo sapiens) (UniProt Q8NGS7)
T6 sequence (whole entry): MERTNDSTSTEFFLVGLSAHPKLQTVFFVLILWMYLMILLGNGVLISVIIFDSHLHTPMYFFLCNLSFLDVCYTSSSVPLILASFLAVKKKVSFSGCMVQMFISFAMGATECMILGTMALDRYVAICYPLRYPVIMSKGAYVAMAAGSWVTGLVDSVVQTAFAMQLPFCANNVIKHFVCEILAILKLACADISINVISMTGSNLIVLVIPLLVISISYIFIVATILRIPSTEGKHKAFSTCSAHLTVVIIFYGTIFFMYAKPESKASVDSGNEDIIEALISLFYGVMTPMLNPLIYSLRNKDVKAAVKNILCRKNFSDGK
Outline: as §1

OR13C9 (Homo sapiens) = biological target: T7, OR13C9 (Homo sapiens) (UniProt Q8NGT0)
T7 sequence (whole entry): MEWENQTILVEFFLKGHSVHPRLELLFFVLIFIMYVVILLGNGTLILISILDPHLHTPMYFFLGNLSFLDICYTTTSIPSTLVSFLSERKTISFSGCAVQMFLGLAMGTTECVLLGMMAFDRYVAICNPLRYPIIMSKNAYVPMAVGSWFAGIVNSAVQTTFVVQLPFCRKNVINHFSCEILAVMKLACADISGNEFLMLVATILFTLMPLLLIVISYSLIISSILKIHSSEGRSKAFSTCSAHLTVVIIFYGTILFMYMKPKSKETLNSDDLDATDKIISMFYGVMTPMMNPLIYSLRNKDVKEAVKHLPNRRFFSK
Outline: as §1

OR13D1 (Homo sapiens) = biological target: T8, OR13D1 (Homo sapiens) (UniProt Q8NGV5)
T8 sequence (whole entry): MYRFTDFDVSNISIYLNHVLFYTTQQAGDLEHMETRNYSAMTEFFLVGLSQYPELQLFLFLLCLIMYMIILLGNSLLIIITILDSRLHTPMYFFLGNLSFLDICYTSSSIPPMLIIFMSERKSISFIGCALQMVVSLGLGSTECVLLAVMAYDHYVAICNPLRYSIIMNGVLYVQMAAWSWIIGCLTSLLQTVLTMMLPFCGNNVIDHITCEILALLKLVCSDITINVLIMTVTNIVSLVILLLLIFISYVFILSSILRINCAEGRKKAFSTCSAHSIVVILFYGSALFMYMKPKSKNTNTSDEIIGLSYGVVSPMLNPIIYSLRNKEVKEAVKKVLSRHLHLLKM
Outline: as §1

OR13F1 (Homo sapiens) = biological target: T9, OR13F1 (Homo sapiens) (UniProt Q8NGS4)
T9 sequence (whole entry): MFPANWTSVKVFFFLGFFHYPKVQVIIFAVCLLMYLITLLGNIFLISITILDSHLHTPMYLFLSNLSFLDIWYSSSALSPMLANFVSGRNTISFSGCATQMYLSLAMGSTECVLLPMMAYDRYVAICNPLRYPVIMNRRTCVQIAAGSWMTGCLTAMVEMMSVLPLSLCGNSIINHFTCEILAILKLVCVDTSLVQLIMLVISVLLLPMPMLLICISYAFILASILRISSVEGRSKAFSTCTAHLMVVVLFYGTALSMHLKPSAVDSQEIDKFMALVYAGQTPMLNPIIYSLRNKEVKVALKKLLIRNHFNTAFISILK
Outline: as §1

OR13G1 (Homo sapiens) = biological target: T10, OR13G1 (Homo sapiens) (UniProt Q8NGZ3)
T10 sequence (whole entry): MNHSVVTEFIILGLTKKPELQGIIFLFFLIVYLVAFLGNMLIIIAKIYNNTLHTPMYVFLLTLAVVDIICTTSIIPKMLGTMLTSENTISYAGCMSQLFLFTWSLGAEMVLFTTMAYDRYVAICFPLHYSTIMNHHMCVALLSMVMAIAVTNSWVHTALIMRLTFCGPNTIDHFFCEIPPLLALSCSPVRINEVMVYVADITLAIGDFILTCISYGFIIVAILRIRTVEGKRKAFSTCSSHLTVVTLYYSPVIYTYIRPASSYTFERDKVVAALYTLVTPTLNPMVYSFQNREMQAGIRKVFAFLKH
Outline: as §1

OR13H1 (Homo sapiens) = biological target: T11, OR13H1 (Homo sapiens) (UniProt Q8NG92)
T11 sequence (whole entry): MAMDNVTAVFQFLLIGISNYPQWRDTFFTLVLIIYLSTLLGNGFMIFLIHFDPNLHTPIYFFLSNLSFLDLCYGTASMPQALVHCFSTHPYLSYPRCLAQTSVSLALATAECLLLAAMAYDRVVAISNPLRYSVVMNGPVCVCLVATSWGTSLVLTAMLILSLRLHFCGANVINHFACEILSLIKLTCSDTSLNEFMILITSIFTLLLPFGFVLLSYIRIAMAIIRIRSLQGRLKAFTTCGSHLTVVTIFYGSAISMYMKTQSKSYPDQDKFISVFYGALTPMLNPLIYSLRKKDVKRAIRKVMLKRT
Outline: as §1

OR13J1 (Homo sapiens) = biological target: T12, OR13J1 (Homo sapiens) (UniProt Q8NGT2)
T12 sequence (whole entry): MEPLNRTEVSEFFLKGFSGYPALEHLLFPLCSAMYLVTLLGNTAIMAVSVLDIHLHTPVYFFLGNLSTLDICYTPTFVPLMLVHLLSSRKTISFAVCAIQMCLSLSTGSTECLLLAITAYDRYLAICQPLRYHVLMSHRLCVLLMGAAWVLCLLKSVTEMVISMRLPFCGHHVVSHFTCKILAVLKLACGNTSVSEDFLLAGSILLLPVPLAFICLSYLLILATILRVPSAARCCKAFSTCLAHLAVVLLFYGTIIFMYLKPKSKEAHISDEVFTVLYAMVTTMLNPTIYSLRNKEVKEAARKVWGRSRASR
Outline: as §1

OR14A16 (Homo sapiens) = biological target: T13, OR14A16 (Homo sapiens) (UniProt Q8NHC5)
T13 sequence (whole entry): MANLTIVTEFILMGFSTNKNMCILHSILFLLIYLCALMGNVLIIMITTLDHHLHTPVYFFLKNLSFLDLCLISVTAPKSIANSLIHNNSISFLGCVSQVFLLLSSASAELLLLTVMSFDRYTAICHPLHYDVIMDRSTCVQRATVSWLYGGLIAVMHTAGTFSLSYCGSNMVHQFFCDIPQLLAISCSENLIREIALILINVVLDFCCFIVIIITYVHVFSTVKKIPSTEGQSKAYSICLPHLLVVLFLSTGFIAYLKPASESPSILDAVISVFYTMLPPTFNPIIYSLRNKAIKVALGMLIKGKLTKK
Outline: as §1

OR14A2 (Homo sapiens) = biological target: T14, OR14A2 (Homo sapiens) (UniProt Q96R54)
T14 sequence (whole entry): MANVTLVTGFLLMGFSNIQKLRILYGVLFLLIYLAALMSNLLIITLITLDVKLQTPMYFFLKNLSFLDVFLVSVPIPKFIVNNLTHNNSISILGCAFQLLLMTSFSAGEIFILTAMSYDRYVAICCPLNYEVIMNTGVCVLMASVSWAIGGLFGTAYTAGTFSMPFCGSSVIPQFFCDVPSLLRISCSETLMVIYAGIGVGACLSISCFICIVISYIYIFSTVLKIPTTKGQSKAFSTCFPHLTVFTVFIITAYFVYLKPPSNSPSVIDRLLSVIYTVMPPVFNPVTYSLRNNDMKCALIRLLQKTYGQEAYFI
Outline: as §1

OR14C36 (Homo sapiens) = biological target: T15, OR14C36 (Homo sapiens) (UniProt Q8NHC7)
T15 sequence (whole entry): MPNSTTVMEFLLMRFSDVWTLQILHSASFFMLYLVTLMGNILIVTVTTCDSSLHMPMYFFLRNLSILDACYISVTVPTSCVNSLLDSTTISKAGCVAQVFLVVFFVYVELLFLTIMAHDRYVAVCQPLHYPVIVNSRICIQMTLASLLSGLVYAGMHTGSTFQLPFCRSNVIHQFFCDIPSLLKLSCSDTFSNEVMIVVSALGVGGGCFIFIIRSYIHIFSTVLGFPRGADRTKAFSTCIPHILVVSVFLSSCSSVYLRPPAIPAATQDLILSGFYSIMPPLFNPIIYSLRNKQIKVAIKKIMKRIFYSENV
Outline: as §1

OR14I1 (Homo sapiens) = biological target: T16, OR14I1 (Homo sapiens) (UniProt A6ND48)
T16 sequence (whole entry): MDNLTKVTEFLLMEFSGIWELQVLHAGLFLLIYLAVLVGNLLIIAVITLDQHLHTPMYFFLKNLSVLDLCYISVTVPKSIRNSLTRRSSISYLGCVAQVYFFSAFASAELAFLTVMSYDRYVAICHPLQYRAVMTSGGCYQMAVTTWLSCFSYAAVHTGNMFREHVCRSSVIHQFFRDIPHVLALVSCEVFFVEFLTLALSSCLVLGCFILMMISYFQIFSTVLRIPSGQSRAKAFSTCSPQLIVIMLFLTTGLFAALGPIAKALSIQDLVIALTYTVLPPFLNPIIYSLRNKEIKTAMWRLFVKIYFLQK
Outline: as §1

OR14J1 (Homo sapiens) = biological target: T17, OR14J1 (Homo sapiens) (UniProt Q9UGF5)
T17 sequence (whole entry): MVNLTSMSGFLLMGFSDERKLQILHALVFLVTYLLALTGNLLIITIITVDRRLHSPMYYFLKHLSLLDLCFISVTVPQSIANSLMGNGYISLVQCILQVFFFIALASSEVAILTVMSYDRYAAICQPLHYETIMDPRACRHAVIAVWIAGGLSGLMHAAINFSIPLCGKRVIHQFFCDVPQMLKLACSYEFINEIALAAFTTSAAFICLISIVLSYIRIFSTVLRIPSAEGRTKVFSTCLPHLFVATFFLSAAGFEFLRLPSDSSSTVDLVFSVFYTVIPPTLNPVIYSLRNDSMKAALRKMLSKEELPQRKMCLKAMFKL
Outline: as §1

OR14K1 (Homo sapiens) = biological target: T18, OR14K1 (Homo sapiens) (UniProt Q8NGZ2)
T18 sequence (whole entry): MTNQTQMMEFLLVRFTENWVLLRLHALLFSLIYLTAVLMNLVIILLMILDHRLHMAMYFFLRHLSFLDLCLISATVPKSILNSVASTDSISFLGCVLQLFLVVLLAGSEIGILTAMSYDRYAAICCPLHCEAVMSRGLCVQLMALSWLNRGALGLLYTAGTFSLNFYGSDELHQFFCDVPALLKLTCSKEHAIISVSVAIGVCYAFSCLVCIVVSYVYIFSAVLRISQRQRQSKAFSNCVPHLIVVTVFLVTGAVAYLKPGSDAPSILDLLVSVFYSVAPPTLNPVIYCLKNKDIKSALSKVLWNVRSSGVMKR
Outline: as §1

Measured: odorant receptor agonist call

CCCCCCC(C)=O
active: OR1A1 (Homo sapiens)

CC1=NC(C)C(C)S1 (stereo unspecified)
inactive: all assays above

CCCCCC1CCCC(=O)O1 (stereo unspecified)
inactive: OR1A1 (Homo sapiens)

c1cnc2c(c1)ccc1cccnc12
inactive: OR1A1 (Homo sapiens)

C1CCNC1
inactive: OR1A1 (Homo sapiens)

CCC=CCCC=CCO
inactive: OR1A1 (Homo sapiens)

CCCCCC(=O)C(C)C(C)=O (stereo unspecified)
active: OR1A1 (Homo sapiens)
inactive: all other assays above
